According to ChEMBL document CHEMBL1126569, “Nucleosides and nucleotides. 123. Synthesis of 1-(2-deoxy-2-isocyano-beta-D-arabinofuranosyl)cytosine and related nucleosides as potential antitumor agents” (J Med Chem, 1993):

Assays:
Mus musculus [1] = assay: Mean body weight change on 17th day at a dose of 100 mg/kg/day; type: functional
How it was run: (§1)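 LLC fragments were implanted s.c. into male BDF1 mice aged 9 weeks on day 0, with seven animals per dose. Drug dissolved in saline was given intraperitoneally once a day for 5 days, days 1–5. Mean body weight change was recorded on day 5 and on day 17 and compared with saline-vehicle controls.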

Mus musculus [2] = assay: Mean body weight change on 5th day at a dose of 200 mg/kg/day; type: functional; how it was run: as §1
Mus musculus [3] = assay: Mean body weight change on 5th day at a dose of 100 mg/kg/day; type: functional; how it was run: as §1
Mus musculus [4] = assay: Tested in vivo for antitumor activity against Lewis Lung Carcinoma cell line in mice and tumor weight change at 100 mg/Kg per day; type: functional
How it was run: (§2)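 A 2-mm cube of LLC was implanted s.c. in the backs of 9-week-old male BDF1 mice on day 0, with 7 mice per dose group. Drug in saline was given i.p. once daily on days 1–5 at 0.1 mL/10 g body weight. Tumor weight was measured on day 17. Percent inhibition compares the mean tumor weight of treated mice with vehicle-only controls.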

Mus musculus [5] = assay: Tested for in vivo antitumor activity against Lewis Lung Carcinoma cell line in mice and tumor weight change at 200 mg/Kg per day; type: functional; how it was run: as §2
[6] = system: KATO III stomach cancer cell line; assay: Tested in vitro for cytotoxicity against KATO III human stomach adenocarcinoma cell line; type: functional, cell-based
How it was run: (§3)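 Cells were grown in RPMI 1640 with 10% FCS, and the L1210 medium also had 2-mercaptoethanol added. Compound was dissolved in Ca/Mg-free Dulbecco's PBS or saline, diluted in culture medium and applied for 72 h in a CO2 incubator. Cells were fixed in 0.1% glutaraldehyde and stained with 0.01% crystal violet. Dye was extracted in 50% EtOH–25 mM NaH2PO4 and OD read. IC50 is the concentration giving 50% reduction of optical density.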

Mus musculus [7] = assay: Mean body weight change on 17th day at a dose of 200 mg/kg/day; type: functional; how it was run: as §1
L1210 [8] = assay: Tested in vitro for cytotoxicity against leukemia L1210 cell line in mouse; type: functional, cell-based; how it was run: as §3
KB [9] = assay: Tested in vitro for cytotoxicity against KB human oral epidermoid carcinoma cell line; type: functional, cell-based; how it was run: as §3
Mus musculus [10] = assay: In vivo percent inhibition of Lewis Lung Carcinoma cell line in mice at 100 mg/Kg per day (p<0.001) compared with ara-C; type: functional; how it was run: as §2
Mus musculus [11] = assay: In vivo percent inhibition of Lewis Lung Carcinoma cell line in mice at 200 mg/Kg per day (p<0.001) compared with ara-C; type: functional; how it was run: as §2
[12] = system: Lewis lung carcinoma cell line; assay: Tested in vitro for cytotoxicity against LLC Lewis lung carcinoma cell line; type: functional, cell-based; settings: Mus musculus; how it was run: as §3
L1210 [13] = assay: tested in vitro for cytotoxicity against L1210 leukemia cell line in mouse; type: functional, cell-based; how it was run: as §3
KB [14] = assay: tested in vitro for cytotoxicity against KB human oral epidermoid carcinoma cell line; type: functional, cell-based; how it was run: as §3
[15] = system: KATO III stomach cancer cell line; assay: tested for in vitro cytotoxicity against KATO III human stomach adenocarcinoma cell line; type: functional, cell-based; how it was run: as §3
[16] = system: Lewis lung carcinoma cell line; assay: tested for in vitro cytotoxicity against LLC Lewis lung carcinoma cell line; type: functional, cell-based; settings: Mus musculus; how it was run: as §3
Mus musculus [17] = assay: Tested for in vivo antitumor activity against Lewis Lung Carcinoma cell line in mice and tumor weight change at 100 mg/Kg per day; type: functional; how it was run: as §2
[18] = system: KATO III stomach cancer cell line; assay: Tested for in vitro cytotoxicity against KATO III human stomach adenocarcinoma cell line; type: functional, cell-based; how it was run: as §3
Mus musculus [19] = assay: In vivo percent inhibition of Lewis Lung Carcinoma cell line in mice drug at 200 mg/Kg per day (p<0.001) compared with NCDAC; type: functional; how it was run: as §2
L1210 [20] = assay: Tested in vitro for cytotoxicity against L1210 leukemia cell line in mouse
KB [21] = assay: Tested for in vitro cytotoxicity against KB human oral epidermoid carcinoma cell line; type: functional, cell-based; how it was run: as §3
Mus musculus [22] = assay: In vivo percent inhibition of Lewis Lung Carcinoma cell line in mice at 100 mg/Kg per day (p<0.001) compared with NCDAC; type: functional; how it was run: as §2
[23] = system: Lewis lung carcinoma cell line; assay: Tested for in vitro cytotoxicity against LLC Lewis lung carcinoma cell line; type: functional, cell-based; settings: Mus musculus; how it was run: as §3

[C-]#[N+][C@@H]1[C@H](n2ccc(N)nc2=O)OC(CO)[C@@H]1O (stereo partly drawn)
Weight change (Mus musculus [1]): 2
Weight change (Mus musculus [2]): 0.2
Weight change (Mus musculus [3]): 0.4
Tumor weight (Mus musculus [4]): 1.08 g
Tumor weight (Mus musculus [5]): 1.09 g
IC50 [6]: 90 µM
Weight change (Mus musculus [7]): 2.1
IC50 (L1210 [8]): 12.6 µM
IC50 (KB [9]): 7.9 µM
Inhibition ratio (Mus musculus [10]): 61%
Inhibition ratio (Mus musculus [11]): 60.6%
IC50 [12]: 4.9 µM

[C-]#[N+][C@@H]1[C@H](n2ccc(=O)[nH]c2=O)OC(CO)[C@@H]1O (stereo partly drawn)
IC50 (L1210 [13]): 34 µM
IC50 (KB [14]): 36.8 µM
IC50 [15]: > 100 µM
IC50 [16]: > 100 µM

Nc1ccn([C@@H]2O[C@H](CO)[C@@H](O)[C@@H]2O)c(=O)n1 [CYTARABINE]
Weight change (Mus musculus [1]): 0.8
Weight change (Mus musculus [2]): -0.1
Weight change (Mus musculus [3]): -0.4
Tumor weight (Mus musculus [17]): 0.47 g
Tumor weight (Mus musculus [5]): 0.34 g
IC50 [18]: 0.3 µM
Weight change (Mus musculus [7]): 0.7
Inhibition ratio (Mus musculus [19]): 87.7%
IC50 (L1210 [20]): 0.12 µM
IC50 (KB [21]): 0.64 µM
Inhibition ratio (Mus musculus [22]): 83%
IC50 [23]: 5.6 µM
